Reference: ChEMBL document CHEMBL2040833, “Metabolism-based synthesis, biologic evaluation and SARs analysis of O-methylated analogs of quercetin as thrombin inhibitors” (Eur J Med Chem, 2012)

Columns and labels:
[1] = target: Thrombin (Oryctolagus cuniculus) (UniProt Q28731); assay: Inhibition of thrombin in New Zealand rabbit plasma assessed as thrombin time at 100 uM after 3 mins by coagulometry
Outline: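 Using citrated rabbit platelet-poor plasma, 40 µl PPP was held 3 min at 37 °C, then 40 µl thrombin solution and 20 µl sample (in 80% ethanol) were added for 3 min at 37 °C. Clotting time was measured by coagulometer with a commercial kit, and prolongation was scored.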

[2] = target: Thrombin (Oryctolagus cuniculus) (UniProt Q28731); assay: Inhibition of thrombin in New Zealand rabbit plasma assessed as activated partial thromboplastin time at 100 uM after 3 mins by coagulometry
Outline: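 Sample in 80% ethanol; 10 µl sample and 50 µl PPP incubated with 50 µl APTT-activating agent 3 min at 37 °C, then 50 µl CaCl2 added; clotting time by coagulometer with commercial kit; prolongation scored.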

[3] = target: Thrombin (Oryctolagus cuniculus) (UniProt Q28731); assay: Inhibition of thrombin in New Zealand rabbit plasma assessed as prothrombin time at 100 uM by coagulometry
Outline: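 40 µl PPP preincubated 3 min at 37 °C, then 40 µl thromboplastin agent plus 20 µl sample (in 80% ethanol) added; clotting read by coagulometer with commercial kit; activity expressed as INR increase.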

[4] = target: Thrombin (Oryctolagus cuniculus) (UniProt Q28731); assay: Inhibition of thrombin in New Zealand rabbit plasma assessed as fibrinogen level at 100 uM by coagulometry
Outline: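 Citrated rabbit platelet-poor plasma (3000 rpm 10 min). 10 µl PPP incubated with 90 µl imidazole buffer 3 min at 37 °C, then 50 µl FIB agent and 10 µl sample (in 80% ethanol) added; fibrinogen content read on coagulometer with commercial kit; reduction in FIB content scored.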

SMILES | TT [1] [s] | APTT [2] [s] | PT [3] [s] | Activity [4] [g/L]
COc1cc(O)c2c(=O)c(OC)c(-c3ccc(O)c(O)c3)oc2c1 | 22.5 | 54.7 | 7.3 | 7.3
COc1cc(OC)c2c(=O)c(O)c(-c3ccc(O)c(O)c3)oc2c1 | 21.8 | 67.6 | 6.9 | 5.1
COc1cc(-c2oc3cc(O)cc(O)c3c(=O)c2O)ccc1O | 20.5 | 82.3 | 5.3 | 5.4
COc1ccc(-c2oc3cc(O)cc(OC)c3c(=O)c2O)cc1OC | 15.9 | 49.3 | 5.1 | 7.9
COc1cc(O)c2c(=O)c(OC)c(-c3ccc(OC)c(O)c3)oc2c1 | 14.9 | 61.7 | 6 | 5.3
O=c1c(O)c(-c2ccc(O)c(O)c2)oc2cc(O)cc(O)c12 | 19.2 | 30.3 | 6.2 | 5.8
COc1cc(O)cc2oc(-c3ccc(O)c(O)c3)c(O)c(=O)c12 | 19.4 | 49.2 | 7.6 | 5
COc1cc(O)c2c(=O)c(O)c(-c3ccc(OC)c(O)c3)oc2c1 | 14.8 | 46.2 | 7.4 | 5.9
COc1ccc(-c2oc3cc(O)cc(O)c3c(=O)c2O)cc1OC | 9.9 | 58.7 | 5.8 | 6.6
COc1c(-c2ccc(O)c(O)c2)oc2cc(O)cc(O)c2c1=O | 22.9 | 50.2 | 4.8 | 4.7
COc1cc(-c2oc3cc(O)cc(OC)c3c(=O)c2O)ccc1O | 22.3 | 57.6 | 5.8 | 6.2
COc1c(-c2ccc(O)c(O)c2)oc2cc(O)cc(OC)c2c1=O | 20 | 63.7 | 5.7 | 5.4
COc1ccc(-c2oc3cc(O)cc(O)c3c(=O)c2O)cc1O | 16.6 | 49.8 | 6.9 | 7.5
COc1cc(O)c2c(=O)c(O)c(-c3ccc(O)c(O)c3)oc2c1 | 23 | 72.6 | 6.8 | 5.4
COc1cc(O)c2c(=O)c(OC)c(-c3ccc(OC)c(OC)c3)oc2c1 | 14.2 | 42.4 | 5.4 | 8.4
COc1cc(OC)c2c(=O)c(OC)c(-c3ccc(OC)c(OC)c3)oc2c1 | 11.6 | 40.3 | 5.2 | 8.9
